Bioassay records from PubChem BioAssay.
Sampled rows, rich in hits. Any-hit rate of the full collection: about 1.4%.
TNAP inh noacc: TNAP (human) inhibition, acceptor-free conditions. purified TNAP, CDP-star luminescence, 30 min. inhibition, % at 20 µM. hit rate 0.26% among 200,000. AID 1012;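 active means tissue-nonspecific alkaline phosphatase inhibition above about 50% at 20 µM in the single-dose screen, limit read from the data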;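 further: 0% = DMSO negative control and 100% = EDTA positive control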
CHT block: human CHT choline transport inhibition; Q9GZV3; B-score at 10 µM; hit rate 0.86% among 310,000; AID 488975; CHT-expressing cells, membrane potential dye, choline response; hits give low values;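 active means B-score over 3 SD under the library average, and starting fluorescence ratio not unusually high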;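 further: choline stimulus applied at its EC90 after an EC20 pre-addition; B-score computed on integrated fluorescence ratio after choline addition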
Target sequence (Q9GZV3 whole entry, looked up): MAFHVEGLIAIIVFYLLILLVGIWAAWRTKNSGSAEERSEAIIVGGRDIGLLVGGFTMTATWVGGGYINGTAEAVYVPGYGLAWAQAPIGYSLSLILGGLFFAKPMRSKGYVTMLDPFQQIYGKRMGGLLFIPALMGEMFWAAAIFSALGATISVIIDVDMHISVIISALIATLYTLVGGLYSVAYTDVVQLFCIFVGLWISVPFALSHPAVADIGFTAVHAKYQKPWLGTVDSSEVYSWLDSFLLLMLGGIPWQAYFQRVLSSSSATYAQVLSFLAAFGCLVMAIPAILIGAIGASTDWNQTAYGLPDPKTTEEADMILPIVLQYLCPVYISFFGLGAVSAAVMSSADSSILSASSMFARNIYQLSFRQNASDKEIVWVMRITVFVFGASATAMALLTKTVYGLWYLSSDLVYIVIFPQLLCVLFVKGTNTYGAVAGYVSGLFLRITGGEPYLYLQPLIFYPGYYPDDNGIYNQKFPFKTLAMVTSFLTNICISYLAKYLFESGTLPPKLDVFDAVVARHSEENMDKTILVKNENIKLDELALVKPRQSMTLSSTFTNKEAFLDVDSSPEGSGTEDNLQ
TNAP inh hiacc: inhibitors of human TNAP at high phosphate acceptor concentration; P05186; purified TNAP, CDP-star luminescence, 1 M DEA; inhibition, % at 20 µM; hit rate 0.03% among 200,000; AID 1135;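 active means over 50% inhibition of tissue-nonspecific alkaline phosphatase at 20 µM in the single-dose screen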;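 further: plate controls were DMSO wells for no effect and EDTA-quenched wells as full inhibition for full effect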
ABCB6 inh 2: human ABCB6 transporter inhibition; K562-ABCB6 porphyrin accumulation, flow cytometry, 1 h; hits give low values; fluorescence ratio to DMSO, % at 10 µM; hit rate 0.19% among 360,000; AID 602162;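 active means fluorescence ratio to DMSO below 75%, the collection mean minus 3 SD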;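 further: signal is porphyrin accumulated inside mitochondria; 100% equals median channel fluorescence of DMSO control wells; lower ratio means ABCB6 inhibition with less porphyrin fluorescence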
CHT PAM: human CHT allosteric activation; CHT-expressing cells, membrane potential dye, choline EC20; hits give high values; LV-AA mutant CHT in HEK293 cells; Q9GZV3; B-score at 10 µM; AID 488977; hit rate 0.49% among 310,000;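 active means initial fluorescence not abnormally high and integrated response B-score, plate-corrected, over 3 SD above library mean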
TNAP act hi DEA: activators of human TNAP at high phosphate acceptor concentration | P05186 | activation factor at 20 µM | purified TNAP, CDP-star luminescence, 1 M DEA, 30 min; hits give high values; 0 = EDTA background, 1 = DMSO-only activity | AID 1136 | 200,000 tested, under 10 active;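 active means activation factor at least 2 at 20 µM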
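Dosing: 20 µM single point. System: human TNAP. Amount: TNAP 1/800 final. Incubation: 30 min, room temperature. Read-out: TNAP activation factor scaled between EDTA and DMSO control wells. Signal: luminescence from CDP-star hydrolysis. Medium: 1 M DEA, pH 9.8, Mg2+, Zn2+. Control set: EDTA negative control, DMSO positive control.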
CHT inh conf: confirmation of human choline transporter CHT inhibitors | shares compounds with CHT block | CHT-expressing cells, choline membrane potential dye; LV-to-AA substituted CHT, HEK293 cells | CHT activity remaining % of control (hits give low values), % at 10 µM | hit rate 70% among 2,400 | AID 493221;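 active means choline transporter activity left, mean of duplicates at 10 µM, below buffer-only control mean minus 3 SD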;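 further: depolarization triggered by choline at its EC90 following an EC20 pre-addition; 0% = hemicholinium-3 full block and 100% = buffer-only control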
HEK293 CHT ctr: activity in parental HEK293 cells lacking CHT; shares compounds with CHT block; AID 493222; hit rate 4% among 2,400; membrane potential dye, choline response; active = decrease or increase beyond buffer ±3SD; membrane potential ratio readout (active if shifted either direction beyond buffer ±3SD; no single direction) at 10 µM;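 further: parental cells lack the transporter so any hit is non-specific; ratio is peak minus trough fluorescence over baseline after EC90 choline challenge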
Active calls of the source: *; i = inactive; . = no result shown.

SMILES	TNAP inh noacc	CHT block	TNAP inh hiacc	ABCB6 inh 2	CHT PAM	TNAP act hi DEA	CHT inh conf	HEK293 CHT ctr
O=C(COC(=O)Cc1ccc(S(=O)(=O)N2CCOCC2)s1)Nc1ccccc1Cl	.	.	.	89.0	.	.	.	.
Cc1ccc[n+](CC(=O)c2ccc(-c3ccccc3)cc2)c1	-16.8	-10.9*	0.0	96.0	i	1	i	i
Cc1cc(C)n2nc(SCc3cccc(S(=O)(=O)N(C)C)c3)nc2n1	.	-5.26*	.	97.0	i	.	67.9%*	i
COc1ccc2o/c(=N/NC(=S)Nc3ccccc3)c(C(N)=O)cc2c1	9.6	.	4.2	.	.	1	.	.
O=C1c2ccccc2-c2cccnc21	.	-6.77*	.	98.0	i	.	37.3%*	i
CCCCN=C1CC(C)(C)CC(=O)/C1=C(/O)CCC	.	i	.	102.0	i	.	.	.
CC(C)n1c(SCC(=O)N2CCN(C(=O)c3ccco3)CC2)nc2c1c(=O)n(C)c(=O)n2C	.	i	.	98.0	i	.	.	.
Oc1ccccc1-c1n[nH]c(-c2ccccc2O)n1	.	.	.	90.0	.	.	.	.
CCOc1cc(/C=C2\N=C(SCC)SC2=O)cc([N+](=O)[O-])c1OC(C)=O	14.2	i	16.5	150.0	i	0.8	.	.
CCCCNC(=S)Nc1ccc([N+](=O)[O-])cc1	5.7	-9.25*	-3.8	96.0	i	1	34.7%*	i
CC(CNC(=O)c1ccc(OC2CCN(Cc3ccccn3)CC2)cc1)c1ccccc1 (configuration not stated)	.	-11.9*	.	93.0	i	.	10.4%*	i
CCn1c2ccccc2c(=O)c2ccccc21	-7.1	-8.18*	-0.4	98.0	i	1	14.9%*	i
Cc1ccc2cc3c(NS(=O)(=O)c4cccc5nonc45)nn(CC(C)C)c3nc2c1	.	-5.96*	.	99.0	i	.	64.5%*	i
O=C(NCc1ccc(F)cc1)c1cnn2ccccc12	-8.9	i	-5.4	101.0	i	1.1	.	.
COc1ccc2cc(/C(C)=N/NC(=O)c3cc(-c4cccnc4)nc4ccccc34)ccc2c1	-0.3	i	-9.4	95.0	i	1.1	.	.
COc1ccc(CCNC(=O)C(C)c2ccc([N+](=O)[O-])cc2)cc1 (configuration not stated)	-15.1	-5.46*	-4.0	97.0	i	1	i	i
O=C(NCc1ccc(F)cc1)c1cc(-c2cccs2)on1	-11.7	i	-2.3	96.0	i	1	.	.
Cc1ccc(C)c(NC(=O)c2cccc(Oc3ccc([N+](=O)[O-])cc3Cl)c2)c1	-12.1	-7.15*	-4.3	100.0	i	1	49.3%*	i
CCOC(=O)N1CCN(C(=O)CCCn2c(=S)[nH]c3ccc(Br)cc3c2=O)CC1	-5.0	-5.32*	-1.3	88.0	i	1	55.2%*	i
Cc1ccc(S(=O)(=O)NCCc2cn3nc(C)c(C)nc3n2)cc1C	.	i	.	107.0	i	.	.	.
CCC(Sc1nnc(-c2ccc(C)c(Cl)c2)n1CC)C(=O)Nc1nccs1 (configuration not stated)	1.0	-5.93*	-7.8	92.0	i	1.1	50.2%*	i
Cn1c(-c2sc3ccccc3c2Cl)n[nH]c1=S	15.6	-5.06*	-0.6	102.0	i	1	50.1%*	i
CCc1ccc(Nc2n[n+](-c3ccccc3)c(-c3cc(OC)c(OC)cc3Br)s2)cc1	.	i	.	97.0	i	.	.	.
CC(C)CCNC(=S)Nc1ccc([N+](=O)[O-])cc1	-5.4	-8.68*	2.8	95.0	i	1	22.7%*	i
CCN(CC)S(=O)(=O)c1ccc(C)c(NC(=S)Nc2cccc(S(=O)(=O)N3CCCCCC3)c2)c1	3.1	i	2.3	96.0	i	1	.	.
SMILES	TNAP inh noacc	CHT block	TNAP inh hiacc	ABCB6 inh 2	CHT PAM	TNAP act hi DEA	CHT inh conf	HEK293 CHT ctr
CCOC(=O)N1CCN(C(=O)CCCn2c(=S)[nH]c3ccsc3c2=O)CC1	-11.1	-12*	-4.1	91.0	i	1	6.4%*	i
COc1cccc(CNC(=O)CN(c2ccc(C(C)C)cc2)S(=O)(=O)c2c(C)noc2C)c1	.	i	.	91.0	i	.	.	.
CCN(CC)CCNC(=S)Nc1ccc2nc(N3CCOCC3)cc(C)c2c1	.	i	.	101.0	i	.	.	.
CCn1c(SCC(=O)Nc2sc3c(c2C#N)CCC(C(C)(C)C)C3)nnc1-c1ccco1 (configuration not stated)	-3.1	i	3.5	93.0	i	1	.	.
Cc1cc(-c2nc3cccnc3s2)ccc1NS(=O)(=O)c1ccc2c(c1)OCCO2	-11.1	-7.32*	-5.0	99.0	i	1.1	i	i
Cc1ccc(C(=O)NCC(=O)NCCCc2ccccc2)cc1	.	-5.05*	.	98.0	i	.	57.4%*	i
COc1ccc(NC(=O)CCCNC(=O)c2ccc(Cl)cc2)cc1S(=O)(=O)N1CCCCC1	.	.	.	97.0	.	.	.	.
COCc1cc(C)nc(SCC[N+](C)(C)CC(=O)c2ccccc2)c1C#N	-5.4	i	1.4	97.0	i	1	.	.
CN(CC(=O)Nc1ccccc1Cl)C(=O)CN1C(=O)C2CC=CCC2C1=O (configuration not stated)	.	.	.	93.0	.	.	.	.
CC(C)[C@H](NC(=O)c1ccccc1Br)C(=O)OCc1nc2ccsc2c(=O)[nH]1	.	i	.	97.0	i	.	.	.
CCCCNC(=O)/C(C#N)=C/c1ccc(-c2ccc(S(=O)(=O)N3CCOCC3)cc2)o1	-7.6	-4.96*	2.7	97.0	i	1	68.6%*	i
Cc1ccc(C2CC2C(=O)NNC(=S)Nc2cccc(Cl)c2)cc1 (configuration not stated)	-118.8	-11.5*	4.4	95.0	i	1	43.3%*	i
Cc1csc(NC(=O)CSc2nnc(-c3ccoc3C)n2CCc2ccccc2)n1	-7.8	i	-7.1	100.0	i	1.1	.	.
O=[N+]([O-])c1ccc(NNC(=S)Nc2ccc(F)cc2)cc1	48.2	-6.95*	13.5	105.0	i	0.9	i	i
CCOC(=O)c1cccc(NC(=S)NCc2ccc(C)cc2)c1	-22.2	i	-4.3	98.0	i	1	.	.
Fc1cccc(Cc2noc(CN3CCOCC3)n2)c1	-5.5	i	-6.7	97.0	i	1.1	.	.
COc1ccc(/C=C(/NC(=O)c2ccc(Br)o2)C(=O)Nc2cccc(C(=O)O)c2)cc1	.	.	.	97.0	.	.	.	.
Cc1ccc(C)c(NC(=O)COC(=O)c2cccc3c2C(=O)c2ccccc2C3=O)c1	-40.6	i	-4.2	90.0	i	1	.	.
